Converted amounts (≈) assume the structure as drawn.
Key:
Cryptococcus neoformans [1] = assay: Antifungal activity against Cryptococcus neoformans IM 00319 after 48 hrs by broth microdilution technique; format: functional; settings: IM 00319, 48 h
In short: (§1)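 C. neoformans was tested by 96-well RPMI-1640 microdilution, with DMSO-matched growth and sterility control wells. Plates were incubated 48 h at 30 °C in a moist, dark chamber and read at OD405. % inhibition = 100 − (CTW − SCW)/(GCW − SCW), in duplicate. For the clinical isolates, MIC80 and MIC50 are the lowest concentrations giving 80% and 50% inhibition.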

Candida albicans [2] = assay: Antifungal activity against Candida albicans CCC 130 after 24 hrs by broth microdilution technique; settings: CCC 130, 24 h
Cryptococcus neoformans [3] = assay: Antifungal activity against Cryptococcus neoformans ATCC 32264 after 48 hrs by broth microdilution technique; format: functional; settings: ATCC 32264, 48 h
In short: (§2)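 Yeasts were tested by CLSI broth microdilution in RPMI-1640 buffered to pH 7.0 with MOPS, with compound from 250 down to 0.98 in DMSO stocks. Trays were held at 30 °C in a moist, dark chamber. MIC100, the lowest concentration giving total visual inhibition against the growth control, was read by eye at 48 h.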

Candida albicans [4] = assay: Antifungal activity against Candida albicans CCC 127 after 48 hrs by broth microdilution technique; format: functional; settings: CCC 127, 48 h
Candida albicans [5] = assay: Antifungal activity against Candida albicans CCC 126 after 48 hrs by broth microdilution technique; format: functional; settings: CCC 126, 48 h
Aspergillus fumigatus = assay: Antifungal activity against Aspergillus fumigatus ATCC 26934 after 48 hrs by broth microdilution technique; format: functional; settings: ATCC 26934, 48 h
In short: (§3)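 Moulds and dermatophytes were run by CLSI broth microdilution in MOPS-buffered RPMI-1640 at pH 7.0. Aspergillus was incubated at 30 °C and dermatophytes at 28–30 °C, in a moist, dark chamber. MIC100, the lowest concentration with no visible growth, was read visually at a time set by growth of the control fungus.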

Nannizzia gypsea = assay: Antifungal activity against Microsporum gypseum CCC 115 after 48 hrs by broth microdilution technique; format: functional; settings: CCC 115, 48 h; in short: as §3
Pichia kudriavzevii = assay: Antifungal activity against Candida krusei CCC 117 after 48 hrs by broth microdilution technique; format: functional; settings: CCC 117, 48 h
Candida albicans [6] = assay: Antifungal activity against Candida albicans CCC 128 after 48 hrs by broth microdilution technique; format: functional; settings: CCC 128, 48 h
Cryptococcus neoformans [7] = assay: Antifungal activity against Cryptococcus neoformans IM 972751 after 48 hrs by broth microdilution technique; format: functional; settings: IM 972751, 48 h; in short: as §1
[8] = test system: Trichophyton mentagrophytes; assay: Antifungal activity against Trichophyton mentagrophytes ATCC 9972 after 48 hrs by broth microdilution technique; format: functional; settings: ATCC 9972, 48 h; in short: as §3
Aspergillus flavus = assay: Antifungal activity against Aspergillus flavus ATCC 9170 after 48 hrs by broth microdilution technique; format: functional; settings: ATCC 9170, 48 h; in short: as §3
Cryptococcus neoformans [9] = assay: Antifungal activity against Cryptococcus neoformans IM 972724 after 48 hrs by broth microdilution technique; format: functional; settings: IM 972724, 48 h; in short: as §1
Trichophyton rubrum = assay: Antifungal activity against Trichophyton rubrum CCC 113 after 48 hrs by broth microdilution technique; format: functional; settings: CCC 113, 48 h
Cryptococcus neoformans [10] = assay: Antifungal activity against Cryptococcus neoformans IM 983036 after 48 hrs by broth microdilution technique; format: functional; settings: IM 983036, 48 h; in short: as §1
Saccharomyces cerevisiae = assay: Antifungal activity against Saccharomyces cerevisiae ATCC 9763 after 48 hrs by broth microdilution technique; format: functional; settings: ATCC 9763, 48 h; in short: as §2
Candida albicans [11] = assay: Antifungal activity against Candida albicans CCC 129 after 48 hrs by broth microdilution technique; format: functional; settings: CCC 129, 48 h
Cryptococcus neoformans [12] = assay: Antifungal activity against Cryptococcus neoformans ATCC 32264 at 31.2 ug/ml after 48 hrs; format: functional; settings: ATCC 32264, 48 h; in short: as §1
Candida parapsilosis = assay: Antifungal activity against Candida parapsilosis CCC 124 after 48 hrs by broth microdilution technique; format: functional; settings: Lodderomyces parapsilosis, CCC 124, 48 h
Nakaseomyces glabratus = assay: Antifungal activity against Candida glabrata CCC 115 after 48 hrs by broth microdilution technique; format: functional; settings: CCC 115, 48 h
Cryptococcus neoformans [13] = assay: Antifungal activity against Cryptococcus neoformans IM 983040 after 48 hrs by broth microdilution technique; format: functional; settings: IM 983040, 48 h; in short: as §1
Candida tropicalis = assay: Antifungal activity against Candida tropicalis CCC 131 after 48 hrs by broth microdilution technique; format: functional; settings: CCC 131, 48 h
Candida albicans [14] = assay: Antifungal activity against Candida albicans CCC 125 after 48 hrs by broth microdilution technique; format: functional; settings: CCC 125, 48 h
Aspergillus niger = assay: Antifungal activity against Aspergillus niger ATCC 9029 after 48 hrs by broth microdilution technique; format: functional; settings: ATCC 9029, 48 h; in short: as §3
Candida albicans [15] = assay: Antifungal activity against Candida albicans CCC 130 after 48 hrs by broth microdilution technique; format: functional; settings: CCC 130, 48 h
Candida albicans [16] = assay: Antifungal activity against Candida albicans ATCC 10231 at 31.2 ug/ml after 24 hrs; format: functional; settings: ATCC 10231, 24 h
In short: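 C. albicans was grown in 96-well RPMI-1640 broth microdilution with compound wells diluted from DMSO stocks. Growth wells with matched DMSO and sterility wells were included. After 24 h at 30 °C in a moist, dark chamber, OD405 was read. % inhibition = 100 − (CTW − SCW)/(GCW − SCW) OD, done in duplicate.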

Candida albicans [17] = assay: Antifungal activity against Candida albicans ATCC 10231 after 48 hrs by broth microdilution technique; format: functional; settings: ATCC 10231, 48 h; in short: as §2
Cryptococcus neoformans [18] = assay: Antifungal activity against Cryptococcus neoformans IM 042074 after 48 hrs by broth microdilution technique; format: functional; settings: IM 042074, 48 h; in short: as §1

MIC50 (Cryptococcus neoformans [1]): 15.6 µg/mL (≈ 62.3 µM) | MIC80 (Cryptococcus neoformans [1]): 62.5 µg/mL (≈ 250 µM) | MIC50 (Candida albicans [2]): 15.6 µg/mL (≈ 62.3 µM) | MIC (Cryptococcus neoformans [3]): 125 µg/mL (≈ 499 µM) | MIC50 (Cryptococcus neoformans [3]): 15.6 µg/mL (≈ 62.3 µM) | MIC80 (Cryptococcus neoformans [3]): 31.2 µg/mL (≈ 125 µM) | MIC50 (Candida albicans [4]): 31.2 µg/mL (≈ 125 µM) | MIC80 (Candida albicans [4]): 62.5 µg/mL (≈ 250 µM) | MIC50 (Candida albicans [5]): 62.5 µg/mL (≈ 250 µM) | MIC80 (Candida albicans [5]): 62.5 µg/mL (≈ 250 µM) | MIC (Aspergillus fumigatus): 250 µg/mL (≈ 999 µM) | MIC (Nannizzia gypsea): 125 µg/mL (≈ 499 µM) | MIC50 (Pichia kudriavzevii): 15.6 µg/mL (≈ 62.3 µM) | MIC80 (Pichia kudriavzevii): 31.2 µg/mL (≈ 125 µM) | MIC50 (Candida albicans [6]): 31.2 µg/mL (≈ 125 µM) | MIC80 (Candida albicans [6]): 62.5 µg/mL (≈ 250 µM) | MIC50 (Cryptococcus neoformans [7]): 15.6 µg/mL (≈ 62.3 µM) | MIC80 (Cryptococcus neoformans [7]): 31.2 µg/mL (≈ 125 µM) | MIC [8]: 125 µg/mL (≈ 499 µM) | MIC (Aspergillus flavus): 250 µg/mL (≈ 999 µM) | MIC50 (Cryptococcus neoformans [9]): 31.2 µg/mL (≈ 125 µM) | MIC80 (Cryptococcus neoformans [9]): 62.5 µg/mL (≈ 250 µM) | MIC (Trichophyton rubrum): 125 µg/mL (≈ 499 µM) | MIC50 (Cryptococcus neoformans [10]): 31.2 µg/mL (≈ 125 µM) | MIC80 (Cryptococcus neoformans [10]): 62.5 µg/mL (≈ 250 µM) | MIC (Saccharomyces cerevisiae): 250 µg/mL (≈ 999 µM) | MIC50 (Candida albicans [11]): 31.2 µg/mL (≈ 125 µM) | MIC80 (Candida albicans [11]): 62.5 µg/mL (≈ 250 µM) | MIC50 (Candida parapsilosis): 7.8 µg/mL (≈ 31.2 µM) | MIC80 (Candida parapsilosis): 15.6 µg/mL (≈ 62.3 µM) | MIC50 (Nakaseomyces glabratus): 15.6 µg/mL (≈ 62.3 µM) | MIC80 (Nakaseomyces glabratus): 31.2 µg/mL (≈ 125 µM) | MIC50 (Cryptococcus neoformans [13]): 31.2 µg/mL (≈ 125 µM) | MIC80 (Cryptococcus neoformans [13]): 62.5 µg/mL (≈ 250 µM) | MIC50 (Candida tropicalis): 62.5 µg/mL (≈ 250 µM) | MIC80 (Candida tropicalis): 125 µg/mL (≈ 499 µM) | MIC50 (Candida albicans [14]): 15.6 µg/mL (≈ 62.3 µM) | MIC80 (Candida albicans [14]): 31.2 µg/mL (≈ 125 µM) | MIC (Aspergillus niger): > 250 µg/mL | MIC80 (Candida albicans [15]): 31.2 µg/mL (≈ 125 µM) | MIC (Candida albicans [17]): 125 µg/mL (≈ 499 µM) | MIC50 (Candida albicans [17]): 15.6 µg/mL (≈ 62.3 µM) | MIC80 (Candida albicans [17]): 31.2 µg/mL (≈ 125 µM) | MIC50 (Cryptococcus neoformans [18]): 15.6 µg/mL (≈ 62.3 µM) | MIC80 (Cryptococcus neoformans [18]): 62.5 µg/mL (≈ 250 µM)
SMILES: Fc1ccc2nc(/C=C/c3ccccn3)ccc2c1
MFC (Cryptococcus neoformans [3]): > 250 µg/mL | MFC (Aspergillus fumigatus): > 250 µg/mL | MFC (Nannizzia gypsea): > 250 µg/mL | MFC [8]: > 250 µg/mL | MFC (Aspergillus flavus): > 250 µg/mL | MFC (Trichophyton rubrum): > 250 µg/mL | MFC (Saccharomyces cerevisiae): > 250 µg/mL | inhibition at 31.2 µg/mL (Cryptococcus neoformans [12]): 80% | inhibition at 31.2 µg/mL (Candida albicans [16]): 80% | MFC (Candida albicans [17]): > 250 µg/mL
